Measurements reported in ChEMBL document CHEMBL5214966, “Discovery of BT8009: A Nectin-4 Targeting Bicycle Toxin Conjugate for the Treatment of Cancer” (J Med Chem, 2022).
Converted amounts (≈) assume the structure as drawn. The source made the active and inactive calls. No cut-off for these calls is given here. *1 amine or outer side, *2 acyl side, *3 side chain or, on linkers, in order; H or OH if unused. Where a SMILES comes first, the peptide text is derived from it. Bridges are numbered along the chain shown (N, C = ends). [ ]: non-standard residue; d: D form. TATA = O=C(CC[*:1])N1CN(C(=O)CC[*:2])CN(C(=O)CC[*:3])C1

Experiments:
[1] = Stability in human plasma assessed as half life measured upto 24 hrs by LC-MS/MS analysis; assay type: ADME, cell-free
[2] = Stability in mouse plasma assessed as half life measured upto 24 hrs by LC-MS/MS analysis; assay type: ADME, cell-free
Nectin-4 = molecular target: T1, Nectin-4 (Homo sapiens, UniProt Q96NY8); experiment: Displacement of tracer from C-terminal FLAG-tagged human Nectin-4 (32 to 349 residues) expressed in baculovirus infected sf9 cells assessed as inhibition constant measured at 5 to 10 mins interval for 60 mins by fluorescence polarization assay
T1 sequence (Q96NY8 whole entry): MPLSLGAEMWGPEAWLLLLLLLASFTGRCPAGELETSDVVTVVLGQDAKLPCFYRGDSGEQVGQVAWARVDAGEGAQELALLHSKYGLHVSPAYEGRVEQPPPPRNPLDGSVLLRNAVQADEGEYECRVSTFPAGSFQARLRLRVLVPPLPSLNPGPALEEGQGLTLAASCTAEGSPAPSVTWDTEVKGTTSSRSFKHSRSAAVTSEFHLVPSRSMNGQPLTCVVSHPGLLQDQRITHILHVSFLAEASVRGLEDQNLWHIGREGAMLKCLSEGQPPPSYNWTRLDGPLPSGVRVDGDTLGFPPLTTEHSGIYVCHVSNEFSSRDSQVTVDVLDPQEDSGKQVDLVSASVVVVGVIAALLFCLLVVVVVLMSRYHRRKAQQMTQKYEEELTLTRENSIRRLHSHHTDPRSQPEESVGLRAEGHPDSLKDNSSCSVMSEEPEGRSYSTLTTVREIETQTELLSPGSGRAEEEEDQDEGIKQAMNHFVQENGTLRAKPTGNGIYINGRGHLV

[3] = Thermodynamic solubility of the compound in phosphate buffer at pH 7.4; assay type: physicochemical; settings: read-out: Therm_solubility
Outline: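 Thermodynamic solubility measured in phosphate buffer at pH 7.4, expressed in mg/mL.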

[4] = Plasma protein binding in mouse by LC/MS/MS analysis; assay type: ADME, cell-free; settings: read-out: PPB (converted)
MDA-MB-468 [5] = experiment: Antitumor activity against human MDA-MB-468 cells xenografted in Balb/c mouse model assessed as tumor regression at 3 mg/kg, iv administered as bolus injection once weekly for 18 days; assay type: functional, organism-based; settings: time 18.0 day
Outline: (§1)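 Dosing regimens were 3 mg/kg once weekly, 3 mg/kg twice weekly, or 5 mg/kg once weekly. Dosing ran 18 days. After dosing stopped, the 5 mg/kg once-weekly group was followed to day 42. Read-out was tumour growth/regression.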

[6] = Plasma protein binding in human LC/MS/MS analysis; assay type: ADME, cell-free; settings: read-out: PPB (converted)
MDA-MB-468 [7] = experiment: Antitumor activity against human MDA-MB-468 cells xenografted in Balb/c mouse model assessed as tumor regression at 3 mg/kg, iv twice weekly or 5 mg/kg, iv once weekly administered as bolus injection for 18 days; assay type: functional, organism-based; settings: dose 3-5 mg/kg, time 18.0 day; outline: as §1
MDA-MB-468 [8] = experiment: Antitumor activity against human MDA-MB-468 cells xenografted in Balb/c mouse model assessed as tumor regression 5 mg/kg, iv administered as bolus injection once weekly for 18 days and measured upto 42 days; assay type: functional, organism-based; settings: time <= 42.0 day; outline: as §1
[9] = Toxicity in Balb/c mouse assessed as drug tolerability at 3 to 5 mg/kg, iv administered as bolus injection measured upto 42 days; assay type: organism-based; settings: in vivo, 1008 h, dose 3-5 mg/kg, time < 42 day
Outline: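 Doses were 3 mg/kg once or twice weekly and 5 mg/kg once weekly over 18 days, with one group monitored to day 42.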

[10] = Clearance in mouse plasma at 3 mg/kg, iv administered as bolus injection; assay type: ADME, organism-based
Outline: (§2)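 Mouse pharmacokinetics after a single 3 mg/kg IV bolus. Terminal half-life, plasma clearance (mL/min/kg) and steady-state volume of distribution (L/kg) were derived from plasma levels.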

[11] = Half life in mouse at 3 mg/kg, iv administered as bolus injection; assay type: ADME, organism-based; settings: in vivo; outline: as §2
[12] = Volume of distribution at steady state in mouse at 3 mg/kg, iv administered as bolus injection; assay type: ADME, organism-based; settings: in vivo, read-out: Vdss; outline: as §2

fraction unbound [4] | fraction unbound [6] | clearance [10] [mL/min/kg] | half-life [11] [h] | Vd [12] [L/kg] | SMILES | half-life [1] [h] | half-life [2] [h] | Ki (Nectin-4) [nM] | solubility thermodynamic [3] [µg/mL] | Activity (MDA-MB-468 [5]) | Activity (MDA-MB-468 [7]) | Activity (MDA-MB-468 [8]) | Activity [9]
– | – | – | – | – | CC[C@H](C)[C@@H]1NC(=O)[C@@H]2CCCN2C(=O)[C@H](Cc2c[nH]c3ccccc23)NC(=O)[C@H](CO)NC(=O)[C@H](Cc2c[nH]c3ccccc23)NC(=O)[C@H](CC(N)=O)NC(=O)[C@H](CCCCN)NC(=O)[C@H](CCSC)NC(=O)[C@@H]2CSCCC(=O)N3CN(CN(C3)C(=O)CCSC[C@@H](NC(C)=O)C(=O)N3CCC[C@H]3C(=O)N[C@@H](Cc3ccccc3)C(=O)NCC(=O)N2)C(=O)CCSC[C@@H](C(=O)N[C@H](C(=O)N[C@@H](CC(N)=O)C(=O)N[C@@H](CCCCN)C(N)=O)[C@@H](C)O)NC(=O)[C@H](Cc2c[nH]c3ccccc23)NC1=O (Ac-[dC]PFGCMKNWSWPIWCTNK-NH2; linker 1-5-15 via TATA) | > 24 | 2.2 | 13.5 | 4400 (≈ 1770 µM) | – | – | – | –
0.118 | 0.207 | 3.5 | 1 | 0.25 | CC[C@H](C)[C@@H]([C@H](CC(=O)N1CCCC1[C@@H](OC)[C@H](C)C(=O)N[C@@H](C)[C@H](O)c1ccccc1)OC)N(C)C(=O)[C@@H](NC(=O)[C@H](C(C)C)N(C)C(=O)OCc1ccc(NC(=O)[C@H](CCCNC(N)=O)NC(=O)[C@@H](NC(=O)CCCC(=O)NCCC(=O)N(C)CC(=O)N(C)CC(=O)N(C)CC(=O)N(C)CC(=O)N(C)CC(=O)N(C)CC(=O)N(C)CC(=O)N(C)CC(=O)N(C)CC(=O)N(C)CC(=O)N[C@@H](C)N[C@@H](CCCCNC(=N)N)C(=O)N[C@@H](CC(=O)O)C(=O)N[C@H]2CSCCC(=O)N3CN4CCC(=O)SC[C@H](NC(=O)[C@H](CC(C)C)NC(=O)[C@@H]5CCCN5C(=O)[C@H](CC(N)=O)NC(=O)[C@H](C(C)C)NC(=O)[C@H](CC(C)C)NC(=O)C5C[C@@H](O)CN5C2=O)C(=O)N[C@@H](CC(C)C)C(=O)N[C@@H](Cc2c[nH]cn2)C(=O)N2CCCC2C(=O)N[C@@H](CC(=O)O)C(=O)N[C@@H](Cc2c[nH]c5ccccc25)C(=O)N[C@@H](Cc2c[nH]c5ccccc25)C(=O)NC(CCCCNC(=N)N)C(=O)N[C@H](C(N)=O)CSCCC(=O)N(C4)C3)C(C)C)cc1)C(C)C (stereo partly specified) | > 57.8 | 4.4 | – | 800 (≈ 175 µM) | Active | Active | Active | Non-Toxic
